Data on one compound can be found in ChEMBL document CHEMBL4732088, “Identification and optimization of piperlongumine analogues as potential antioxidant and anti-inflammatory agents via activation of Nrf2” (Eur J Med Chem, 2021).

Calls of active or inactive are those of the source. The calls are words filed in the database; no cut-off is given here.

Assay [1] addresses T1, Nuclear factor erythroid 2-related factor 2 (Rattus norvegicus) (UniProt O54968).
T1 sequence (whole entry): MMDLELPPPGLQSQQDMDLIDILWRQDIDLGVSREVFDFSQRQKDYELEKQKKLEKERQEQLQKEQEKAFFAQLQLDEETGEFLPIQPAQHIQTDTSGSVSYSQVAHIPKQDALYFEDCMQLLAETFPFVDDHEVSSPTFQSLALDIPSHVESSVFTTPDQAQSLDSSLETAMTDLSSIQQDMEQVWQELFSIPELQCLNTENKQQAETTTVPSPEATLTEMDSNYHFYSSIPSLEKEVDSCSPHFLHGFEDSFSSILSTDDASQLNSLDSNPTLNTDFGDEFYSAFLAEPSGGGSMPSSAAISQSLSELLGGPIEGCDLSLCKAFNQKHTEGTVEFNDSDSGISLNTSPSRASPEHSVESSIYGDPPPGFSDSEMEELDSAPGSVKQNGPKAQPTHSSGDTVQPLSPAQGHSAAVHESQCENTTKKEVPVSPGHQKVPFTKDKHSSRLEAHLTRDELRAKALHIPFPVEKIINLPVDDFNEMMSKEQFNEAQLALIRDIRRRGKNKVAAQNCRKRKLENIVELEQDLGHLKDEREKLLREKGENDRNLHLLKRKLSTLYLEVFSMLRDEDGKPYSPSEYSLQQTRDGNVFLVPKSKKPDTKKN
In words: Activation of Nrf2 in rat PC12 cells assessed as increase in TrxR1 protein level at 20 uM after 24 hrs by Western blot analysis. Type of assay: cell-based. The note with it: PC-12, filed as activator. In general terms: In western blotting, separated proteins are transferred to a membrane and probed.

The subject of assay [2] is PC-12. As to the kind of experiment: Protection against 6-OHDA-induced mitochondrial dysfunction in rat PC12 cells assessed as change in mitochondrial membrane potential loss at 20 uM pretreated with compound followed by 6-OHDA addition by JC-1 staining based flow cytometry (reference value: 26.8 %). Type of assay: functional. In outline: (§1)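 Mitochondrial membrane potential in PC12 cells pretreated with compound (5, 10, 20 μM), then exposed to H₂O₂ (200 μM) or 6-OHDA (150 μM). JC-1 staining, red-to-green fluorescence shift read by flow cytometry. Mean ± SD, n = 3.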
For orientation: In flow cytometry, cells or beads pass a laser one at a time.

Assay [3] has as its system PC-12. In words: Protection against 6-OHDA-induced apoptosis in rat PC12 cells assessed as necrotic cells at 20 uM incubated for 24 hrs by annexin V FITC/propidium iodide staining based flow cytometry (reference value: 1.1 %). Type of assay: functional.
Assay [4] deals with PC-12. In words: Protection against 6-OHDA-induced apoptosis in rat PC12 cells assessed as necrotic cells at 5 uM incubated for 24 hrs by annexin V FITC/propidium iodide staining based flow cytometry (reference value: 1.1 %). Type of assay: functional.
Assay [5] has as its system PC-12. As to the kind of experiment: Neuroprotective activity against 6-OHDA-induced apoptosis in rat PC12 cells assessed as reduction in apoptotic nuclei at 5 to 20 uM pretreated with compound followed by Hoechst 33342 staining based fluorescence microscopy analysis. The note with it: dose 5-20 µM.
For assay [6], the system named is PC-12. In words: Protection against H2O2-induced mitochondrial dysfunction in rat PC12 cells assessed as change in mitochondrial membrane potential at 20 uM pretreated with compound followed by H2O2 addition by JC-1 staining based flow cytometry (reference value: 78.7 %). Type of assay: functional. A digest of the protocol:
as §1

For assay [7], the target named is T2, Nuclear factor erythroid 2-related factor 2 (Mus musculus) (UniProt Q60795).
T2 sequence (whole entry): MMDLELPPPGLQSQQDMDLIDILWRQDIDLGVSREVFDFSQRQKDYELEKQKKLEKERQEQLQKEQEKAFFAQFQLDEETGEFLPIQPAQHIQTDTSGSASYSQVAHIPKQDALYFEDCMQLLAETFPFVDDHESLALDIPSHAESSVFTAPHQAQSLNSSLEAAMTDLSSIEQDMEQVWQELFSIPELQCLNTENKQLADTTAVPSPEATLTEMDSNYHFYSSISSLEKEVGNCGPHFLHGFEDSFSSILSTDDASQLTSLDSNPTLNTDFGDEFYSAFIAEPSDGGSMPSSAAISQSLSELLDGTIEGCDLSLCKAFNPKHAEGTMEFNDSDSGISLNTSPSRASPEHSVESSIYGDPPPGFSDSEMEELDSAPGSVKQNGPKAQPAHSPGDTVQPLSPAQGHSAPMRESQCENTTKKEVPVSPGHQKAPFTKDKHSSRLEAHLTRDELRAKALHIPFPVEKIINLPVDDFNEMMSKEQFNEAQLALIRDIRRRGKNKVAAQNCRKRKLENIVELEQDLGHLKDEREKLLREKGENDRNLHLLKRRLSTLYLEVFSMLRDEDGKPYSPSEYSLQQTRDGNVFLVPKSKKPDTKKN
As to the kind of experiment: Activation of Nrf2 in mouse BV2 cells assessed as upregulation of NQO-1 protein expression after 24 hrs by Western blot analysis. Type of assay: cell-based. The note with it: BV-2, filed as activator, dose 5-20 µM. In outline: (§2)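 BV2 microglia exposed to compound for 24 h over a concentration series; Nrf2, NQO1, HO-1, TrxR1, GCLM and GCLC protein levels read by Western blot.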

The target of assay [8] is T1, Nuclear factor erythroid 2-related factor 2 (Rattus norvegicus). As to the kind of experiment: Induction of Nrf2 translocation from cytoplasm to nucleus in rat PC12 cells at 20 uM after 6 hrs by Western blot analysis. It counts as cell-based. The note with it: PC-12, filed as activator. In outline:
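PC12 cells given compound; nuclear and cytoplasmic fractions probed for Nrf2 by Western blot across a time course up to and beyond 6 h.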

Assay [9] has as its target T2, Nuclear factor erythroid 2-related factor 2 (Mus musculus). As to the kind of experiment: Activation of Nrf2 in mouse BV2 cells assessed as upregulation of TrxR1 protein expression after 24 hrs by Western blot analysis. It counts as cell-based. The note with it: BV-2, filed as activator, dose 5-20 µM. A digest of the protocol:
as §2

Assay [10] has as its system PC-12. As to the kind of experiment: Protection against H2O2-induced mitochondrial dysfunction in rat PC12 cells assessed as change in mitochondrial membrane potential loss at 10 uM pretreated with compound followed by H2O2 addition by JC-1 staining based flow cytometry (reference value: 21.3 %). Type of assay: functional. A digest of the protocol:
as §1

Assay [11] concerns PC-12. As to the kind of experiment: Protection against H2O2-induced mitochondrial dysfunction in rat PC12 cells assessed as change in mitochondrial membrane potential loss at 20 uM pretreated with compound followed by H2O2 addition by JC-1 staining based flow cytometry (reference value: 21.3 %). Type of assay: functional. In outline:
as §1

Assay [12] relates to PC-12. In words: Prevention of H2O2-induced calcium overload in rat PC12 cells assessed as reduction in intracellular free calcium by measuring mean fluorescence intensity at 10 uM pretreated with compound followed by H2O2 addition measured after 24 hrs by Fluo-3AM based fluorescence assay (reference value: 17791.36%). Type of assay: functional.
The subject of assay [13] is PC-12. As to the kind of experiment: Protection against H2O2-induced apoptosis in rat PC12 cells assessed as necrotic cells at 10 uM incubated for 24 hrs by annexin V FITC/propidium iodide staining based flow cytometry (reference value: 0.6 %). It counts as functional.
Assay [14] addresses T1, Nuclear factor erythroid 2-related factor 2 (Rattus norvegicus). As to the kind of experiment: Activation of Nrf2 in rat PC12 cells assessed as increase in GCLM protein level at 20 uM after 12 hrs by Western blot analysis. It counts as cell-based. The note with it: PC-12, filed as activator.

`CCN(C)C(=O)N1CCN(C(=O)/C=C/c2ccc(F)cc2)C1=O`: the result (in [1]; with PC-12 [5]; in assay [8]; in assay [14]) was Active. In addition, the Activity with PC-12 [2] was 10.7%; in the assay with PC-12 [3] it was 0.8%; in the assay with PC-12 [4] it was 1%; with PC-12 [6] it was 92.8%; in assay [7], “Dose-dependent effect”; in assay [9], “Dose-dependent effect”. For the same compound, the Activity with PC-12 [10] worked out at 9.7%; with PC-12 [11] it was 7.2%; with PC-12 [13], 0.2%. For the same compound, the Flu intensity with PC-12 [12] is 7793.41.
